The results in this text go back to ChEMBL document CHEMBL1649328, “Assessment of pandemic and seasonal influenza A (H1N1) virus susceptibility to neuraminidase inhibitors in three enzyme activity inhibition assays” (Antimicrob Agents Chemother, 2010).

Experiment [1] has as its system Influenza A virus. Kind of experiment: Ratio of IC50 for influenza A (A/Singapore/57/2009 (H1N1)) virus harboring neuraminidase H275Y mutant to IC50 for influenza A (A/Washington/29/2009 (H1N1)) virus expressing wild type enzyme by MUNANA substrate based fluorometric assay. Type of experiment: functional. A digest of the protocol:
(§1)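 Fluorometric NA inhibition in MES/CaCl2 buffer, pH 6.0. Virus preincubated 30 min at 37°C with ten half-log inhibitor dilutions (0.03–1,000 nM final), then MUNANA (100 μM final) added for 30 min at 37°C. Stopped with 0.1 M glycine in 25% ethanol, pH 10.7. Read at ex 365/em 450 nm. IC50 curve-fitted, mean of ≥3 experiments. Ratio is variant IC50 over wild-type reference IC50.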

Experiment [2] relates to Influenza A virus. Nature of the experiment: Antiviral activity against influenza A (A/Singapore/57/2009 (H1N1)) virus harboring neuraminidase H275Y mutant after 30 mins by MUNANA substrate based fluorometric assay. Type of experiment: functional, organism-based. A digest of the protocol: (§2)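 Fluorometric NA inhibition with MUNANA (100 μM final). Titrated virus in NA-Star buffer (26 mM MES, 4 mM CaCl2, pH 6.0) was preincubated with ten half-log inhibitor dilutions (0.03–1,000 nM final) for 30 min at 37°C, then with substrate for 30 min at 37°C. The reaction was stopped with 0.1 M glycine in 25% ethanol, pH 10.7, and 4-methylumbelliferone was read at ex 365/em 450 nm. IC50 came from a Vmax·[1−x/(K+x)] fit, mean of ≥3 experiments.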

The subject of experiment [3] is Influenza A virus. Nature of the experiment: Antiviral activity against influenza A (A/Washington/29/2009 (H1N1)) virus harboring neuraminidase H275Y mutant after 16 to 18 hrs by fetuin substrate based colorimetric assay. Type of experiment: functional, organism-based. A digest of the protocol:
(§3)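 Colorimetric NA inhibition with fetuin substrate. Virus was diluted in NA-Star buffer (26 mM MES, 4 mM CaCl2, pH 6.0) to give OD549 of 0.4–0.8 after 18 h. It was preincubated with ten half-log inhibitor dilutions (0.03–1,000 nM final) for 1 h at 37°C, then with fetuin (5.5 mg/ml final) for 16–18 h at 37°C. Released sialic acid was read at 549 nm after periodate/TBA reaction and butanol extraction. IC50 came from a Vmax·[1−x/(K+x)] fit, mean of ≥2 experiments.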

Experiment [4] concerns Influenza A virus. Kind of experiment: Ratio of IC50 for influenza A (A/Hong Kong/2369/2009 (H1N1)) virus harboring neuraminidase H275Y mutant to IC50 for influenza A (A/Washington/29/2009 (H1N1)) virus expressing wild type enzyme by MUNANA substrate based fluorometric assay. Format: functional.
In experiment [5] the test system is Influenza A virus. Nature of the experiment: Ratio of IC50 for influenza A (A/New York/18/2009 (H1N1)) virus harboring neuraminidase H275Y mutant to IC50 for influenza A (A/Washington/10/2008 (H1N1)) virus expressing wild type enzyme by fetuin substrate based colorimetric assay. Format: functional.
Experiment [6] has as its system Influenza A virus. Kind of experiment: Ratio of IC50 for influenza A (A/Hong Kong/2369/2009 (H1N1)) virus harboring neuraminidase H275Y mutant to IC50 for influenza A (A/Washington/29/2009 (H1N1)) virus expressing wild type enzyme by NA-star substrate based chemiluminescent assay. Type of experiment: functional.
The test system of experiment [7] is Influenza A virus. Nature of the experiment: Ratio of IC50 for influenza A (A/Singapore/91/2009 (H1N1)) virus harboring neuraminidase H275Y mutant to IC50 for influenza A (A/Washington/29/2009 (H1N1)) virus expressing wild type enzyme by fetuin substrate based colorimetric assay. Format: functional. A digest of the protocol: (§4)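 Colorimetric NA inhibition using a virus dilution that gave 0.4–0.8 OD549. Virus preincubated 1 h at 37°C with half-log inhibitor dilutions (0.03–1,000 nM final) in MES/CaCl2 pH 6.0 buffer. Fetuin (5.5 mg/ml final) then added for 18 h at 37°C. Released sialic acid detected by periodate oxidation and thiobarbituric acid, butanol extraction, read at 549 nm. IC50 curve-fitted, ≥2 experiments. Ratio is variant IC50 over wild-type reference IC50.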

Experiment [8] relates to Influenza A virus. Nature of the experiment: Ratio of IC50 for influenza A (A/Singapore/91/2009 (H1N1))virus harboring neuraminidase H275Y mutant to IC50 for influenza A (A/Washington/29/2009 (H1N1)) virus expressing wild type enzyme by MUNANA substrate based fluorometric assay. Type of experiment: functional. Put shortly:
as §1

The subject of experiment [9] is Influenza A virus. Kind of experiment: Ratio of IC50 for influenza A (A/Washington/29/2009 (H1N1)) virus harboring neuraminidase H275Y mutant to IC50 for influenza A (A/Washington/29/2009 (H1N1)) virus expressing wild type enzyme by NA-star substrate based chemiluminescent assay. Format: functional. Put shortly: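 Chemiluminescent NA inhibition in MES 26 mM/CaCl2 4 mM buffer, pH 6.0. […] Luminescence read for 0.1 s. IC50 from the fit y = Vmax·{1 − [x/(K + x)]}, mean of ≥3 experiments. Ratio is the H275Y variant IC50 over the pandemic wild-type reference IC50.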

For experiment [10], the system named is Influenza A virus. Nature of the experiment: Antiviral activity against influenza A (A/Osaka/180/2009 (H1N1)) virus harboring neuraminidase H275Y mutant after 30 mins by NA-star substrate based chemiluminescent assay. Format: functional, organism-based. Put shortly: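 Titrated virus in NA-Star buffer (26 mM MES, 4 mM CaCl2, pH 6.0) was preincubated with ten half-log inhibitor dilutions (0.03–1,000 nM final) for 30 min at 37°C, then with substrate for 30 min at room temperature. Accelerator solution was added and luminescence read for 0.1 s. IC50 came from a Vmax·[1−x/(K+x)] fit, mean of ≥3 experiments.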

Experiment [11] concerns Influenza A virus. Nature of the experiment: Ratio of IC50 for influenza A (A/Osaka/180/2009 (H1N1)) virus harboring neuraminidase H275Y mutant to IC50 for influenza A (A/Washington/29/2009 (H1N1)) virus expressing wild type enzyme by fetuin substrate based colorimetric assay. Format: functional. A digest of the protocol: as §4
Experiment [12] relates to Influenza A virus. Nature of the experiment: Ratio of IC50 for influenza A (A/North Carolina/02/2009 (H1N1)) virus harboring neuraminidase H275Y mutant to IC50 for influenza A (A/Washington/10/2008 (H1N1)) virus expressing wild type enzyme expressing wild type enzyme by NA-star substrate based chemiluminescent assay. Type of experiment: functional.
For experiment [13], the system named is Influenza A virus. Nature of the experiment: Ratio of IC50 for influenza A (A/Osaka/180/2009 (H1N1)) virus harboring neuraminidase H275Y mutant to IC50 for influenza A (A/Washington/29/2009 (H1N1)) virus expressing wild type enzyme by MUNANA substrate based fluorometric assay. Format: functional.
Experiment [14] concerns Influenza A virus. Nature of the experiment: Ratio of IC50 for influenza A (A/New York/18/2009 (H1N1)) virus harboring neuraminidase H275Y mutant to IC50 for influenza A (A/Washington/10/2008 (H1N1)) virus expressing wild type enzyme by NA-star substrate based chemiluminescent assay. Format: functional.
Experiment [15] has as its system Influenza A virus. Nature of the experiment: Antiviral activity against influenza A (A/Osaka/180/2009 (H1N1)) virus harboring neuraminidase H275Y mutant after 16 to 18 hrs by fetuin substrate based colorimetric assay. Format: functional, organism-based. A digest of the protocol:
as §3

The test system of experiment [16] is Influenza A virus. Nature of the experiment: Antiviral activity against influenza A (A/Hong Kong/2369/2009 (H1N1)) virus harboring neuraminidase H275Y mutant after 16 to 18 hrs by fetuin substrate based colorimetric assay. Format: functional, organism-based. Put shortly: as §3
The subject of experiment [17] is Influenza A virus. Nature of the experiment: Antiviral activity against influenza A (A/Montana/02/2009 (H1N1)) virus harboring neuraminidase H275Y mutant after 30 mins by MUNANA substrate based fluorometric assay. Type of experiment: functional, organism-based. A digest of the protocol:
as §2

Experiment [18] deals with Influenza A virus. Kind of experiment: Antiviral activity against influenza A (A/Singapore/57/2009 (H1N1)) virus harboring neuraminidase H275Y mutant after 16 to 18 hrs by fetuin substrate based colorimetric assay. Type of experiment: functional, organism-based. Put shortly: as §3

In the case of `C/C=C\[C@@H]1C[C@H](C(=O)O)N[C@H]1[C@@H](NC(C)=O)[C@](C)(CCC)OC`, the “Ratio IC50” value was 3 in [1]; 3 in [4]; 1 in experiment [5]; 3 in experiment [6]; 1 in [7]; 1 in [8]. Further, the “Ratio IC50” value is 5 in [9]; 3 in experiment [11]; 1 in experiment [12]; 5 in experiment [13]; 1 in [14]. Also, the 50% inhibitory concentration (IC50) in experiment [2] worked out at 1.39 nM; in [3], 2.07 nM; in experiment [10], 0.91 nM; in [15], 4.08 nM; in [16] it was 3.56 nM; in experiment [17], 2.6 nM. Moreover, the half-maximal inhibitory concentration (IC50) in experiment [18] was determined as 1.58 nM.

As to `CCC(CC)[C@H](NC(C)=O)[C@@H]1[C@H](O)[C@@H](C(=O)O)C[C@H]1NC(=N)N` [PERAMIVIR ANHYDROUS], the “Ratio IC50” value in experiment [1] is 609; in experiment [4] it was 641; in [5], 1; in [6], 66; in [7], 1; in [8], 1. Besides, the “Ratio IC50” value came to 89 in experiment [9]; 398 in experiment [11]; 1 in experiment [12]; 488 in experiment [13]; 1 in experiment [14]. In addition, the IC50 was 122 nM in experiment [2]; 163 nM in experiment [3]; 13.1 nM in [10]; 195 nM in [15]; 162 nM in [16]; 197 nM in experiment [17]. The compound further had an IC50 in experiment [18] of 84.8 nM.

One may read the IC50 as the concentration needed to halve the response being measured.
